For eight compounds, EC50 and CC50 results are on record in ChEMBL document CHEMBL1140288, “First synthesis and evaluation of the inhibitory effects of aza analogues of TSAO on HIV-1 replication” (J Med Chem, 2005).

Each structure is given as a SMILES string.

In assay [1] the test system is CCRF-CEM. Put plainly: Concentration of compound inhibiting Glu138-Lys mutant HIV-1(IIIB) induced cytopathicity in CEM cell culture by 50%. The assay is classed as functional, cell-based. Conditions: Homo sapiens. The method in brief:
(§1)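 CEM cells at 4 × 10⁵ per mL infected at ~100 CCID₅₀ per mL of cell suspension, then mixed 1:1 with compound dilutions in microtiter wells. Giant cell formation was scored microscopically after 4 days. EC₅₀ is the concentration inhibiting virus-induced cytopathicity by 50%. Mutant HIV-1(IIIB) RT strains were selected as described previously.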

In assay [2] the test system is CCRF-CEM. The assay can be described thus: Concentration of compound inhibiting Lys103-Asn mutant HIV-1(IIIB) induced cytopathicity in CEM cell culture by 50%. The assay is classed as functional, cell-based. To be noted: Homo sapiens. The method in brief: as §1
A general note: Protection from cytopathic effect is a common read-out in antiviral testing.

Assay [3] has as its system CCRF-CEM. Put plainly: Concentration of compound inhibiting Tyr181- Cys mutant HIV-1(IIIB) induced cytopathicity in CEM cell culture by 50%. The assay is classed as functional, cell-based. Conditions: Homo sapiens. The method in brief:
as §1

Assay [4] relates to CCRF-CEM. The assay can be described thus: Concentration of compound required to inhibit HIV-1(IIIB) induced cytopathicity in CEM cell culture by 50%. It counts as functional, cell-based. To be noted: Homo sapiens. Put shortly:
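CEM cells at 4 × 10⁵ per mL were infected with HIV-1(III_B) at ∼100 CCID₅₀ per mL and mixed 1:1 with serial compound dilutions. Giant cell formation was scored microscopically after 4 days. EC₅₀ was taken as the concentration giving 50% inhibition of virus-induced cytopathicity.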

Assay [5] relates to CCRF-CEM. Put plainly: Concentration of compound required to inhibit HIV-2 (ROD) induced cytopathicity in CEM cell culture by 50%. The assay is classed as functional, cell-based. Conditions: Homo sapiens. The method in brief:
as §1

In assay [6] the test system is MT4. Put plainly: Concentration of compound required to inhibit HIV-1(IIIB) induced cytopathicity in MT-4 cell culture by 50%. Conditions: Homo sapiens. It counts as functional, cell-based. The method in brief: (§2)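 MT-4 cells at 3 × 10⁵ per mL were infected with HIV-1(III_B) or HIV-2(ROD) at ∼100 CCID₅₀ per mL, then mixed 1:1 with compound dilutions. After 4 days, viability was read by the MTT method. EC₅₀ was taken as the concentration giving 50% protection against HIV-induced cytopathicity.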

Assay [7] has as its system MT4. The assay can be described thus: Concentration of compound required to inhibit HIV-2 (ROD) induced cytopathicity in MT-4 cell culture by 50%. The assay is classed as functional, cell-based. To be noted: Homo sapiens. The method in brief:
as §2

Assay [8] in a line: Concentration of compound required to reduce by 50% the number of viable cells in mock infected CEM cell cultures. It counts as functional. Conditions: Homo sapiens, CCRF-CEM. The method in brief:
(§3)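 Mock-infected CEM cells (4 × 10⁵ per mL) or MT-4 cells (3 × 10⁵ per mL) were exposed to serial compound dilutions for 4 days. CC₅₀ was the concentration reducing the number of viable cells by 50%.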

Assay [9] relates to MT4. Put plainly: Concentration of compound required to reduce by 50% the number of viable cells in mock infected MT-4 cell cultures. The assay is classed as functional. To be noted: Homo sapiens. The method in brief:
as §3

Assay [10] relates to Human immunodeficiency virus 1. The assay can be described thus: Concentration of compound inhibiting Tyr181Cys mutant HIV-1(IIIB) induced cytopathicity in CEM cell culture by 50%. It counts as functional, organism-based. Conditions: Human immunodeficiency virus 1, CCRF-CEM. Put shortly:
as §1

The EC50 is the midpoint of the concentration-response curve. Read a high EC50 as a less potent agent. As a reminder, the CC50 is the concentration giving 50% cytotoxicity. For the compound `Cc1cn([C@@H]2O[C@H](CO[Si](C)(C)C(C)(C)C)[C@@]3(OS(=O)(=O)C=C3N)[C@H]2O[Si](C)(C)C(C)(C)C)c(=O)[nH]c1=O`, the EC50 was 4.6 µM in the assay with CCRF-CEM [1]; 0.4 µM with CCRF-CEM [2]; 3 µM with CCRF-CEM [3]; 0.06 µM with CCRF-CEM [4]; greater than 4 µM with CCRF-CEM [5]; 0.06 µM with MT4 [6]. Further, in the assay on MT4 [7], the EC50 was greater than 20 µM. Moreover, the CC50 in assay [8] is 16 µM; with MT4 [9], 14 µM.

`Cc1cn([C@@H]2O[C@H](CO[Si](C)(C)C(C)(C)C)[C@@]3(NS(=O)(=O)C=C3N)[C@H]2O[Si](C)(C)C(C)(C)C)c(=O)[nH]c1=O`: the EC50 in [10] was greater than 10 µM; in the assay with CCRF-CEM [4], 0.33 µM; in the assay with CCRF-CEM [5], greater than 10 µM; with MT4 [6], 0.53 µM; in the assay with MT4 [7], greater than 100 µM. Further, the CC50 in assay [8] was 19.1 µM; in the assay on MT4 [9], 105 µM.

Take `Cc1cn([C@@H]2O[C@H](CO[Si](C)(C)C(C)(C)C)[C@]3(C(N)=CS(=O)(=O)N3C)[C@H]2O[Si](C)(C)C(C)(C)C)c(=O)[nH]c1=O`: the EC50 in assay [10] is greater than 10 µM; with CCRF-CEM [4], 3.5 µM; in the assay on CCRF-CEM [5], greater than 10 µM; with MT4 [6], 1.6 µM; in the assay on MT4 [7] it was greater than 20 µM. Further, the CC50 in assay [8] stood at 21.6 µM; in the assay with MT4 [9] it was 19 µM.

On to `Cc1cn([C@@H]2O[C@H](CO[Si](C)(C)C(C)(C)C)[C@@]3(NS(=O)(=O)C=C3N)[C@H]2O[Si](C)(C)C(C)(C)C)c(=O)n(C(=O)OC(C)(C)C)c1=O`, for which the EC50 in the assay with CCRF-CEM [2] is 5 µM; in the assay with CCRF-CEM [4], 0.43 µM; with CCRF-CEM [5] it was greater than 10 µM; in the assay on MT4 [6], 0.13 µM. Moreover, the results for the CC50 (in assay [8]; in the assay on MT4 [9]) were 21.2 µM and 19 µM, respectively.

`CCn1c(=O)c(C)cn([C@@H]2O[C@H](CO[Si](C)(C)C(C)(C)C)[C@@]3(NS(=O)(=O)C=C3N)[C@H]2O[Si](C)(C)C(C)(C)C)c1=O`: the EC50 in the assay on CCRF-CEM [1] was greater than 2 µM; with CCRF-CEM [2], greater than 2 µM; in assay [10] it was greater than 2 µM; in the assay with CCRF-CEM [4], 0.31 µM. Besides, the 50% cytotoxic concentration (CC50) in [8] stood at 4.9 µM.

Consider `Cc1cn([C@@H]2O[C@H](CO[Si](C)(C)C(C)(C)C)[C@@]3(NS(=O)(=O)C=C3N)[C@H]2O[Si](C)(C)C(C)(C)C)c(=O)n(C)c1=O`, for which the EC50 is greater than 10 µM in the assay with CCRF-CEM [1], 4 µM in the assay with CCRF-CEM [2], greater than 10 µM in [10] and 0.22 µM with CCRF-CEM [4]. For the same compound, the CC50 in [8] is 5.8 µM.

For the compound `Cc1cn([C@@H]2O[C@H](CO[Si](C)(C)C(C)(C)C)[C@]3(C(N)=CS(=O)(=O)N3C)[C@H]2O[Si](C)(C)C(C)(C)C)c(=O)n(C)c1=O`, the EC50 was greater than 250 µM in assay [10]; 2.5 µM with CCRF-CEM [4]; greater than 250 µM in the assay on CCRF-CEM [5]; 0.66 µM with MT4 [6]; greater than 200 µM in the assay on MT4 [7]. Besides, the CC50 is greater than 250 µM in [8] and greater than 200 µM with MT4 [9].

With `Cc1cn([C@@H]2O[C@H](CO[Si](C)(C)C(C)(C)C)[C@]3(C(N)=CS(=O)(=O)N3C)[C@H]2O[Si](C)(C)C(C)(C)C)c(=O)n(C(=O)OC(C)(C)C)c1=O`, the EC50 is greater than 10 µM in assay [10]; 3.5 µM in the assay with CCRF-CEM [4]; greater than 10 µM in the assay with CCRF-CEM [5]; 1.8 µM in the assay on MT4 [6]; greater than 20 µM in the assay on MT4 [7]. In addition, the CC50 is 20.6 µM in assay [8] and 20 µM in the assay on MT4 [9].
